According to paper PMC6129214 (Nature medicine, 2018):

How the values were obtained:
platelet aggregation [1] = assay: Mouse ex vivo platelet aggregometry in PRP; details: ADP 1 μM, choline-supplemented mice
How it was run: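 Mice on a choline-supplemented (1% w/w) or control diet, with or without test compound in the diet (0.006% or 0.06% w/w, 2 weeks), are anaesthetized with ketamine 100 mg/kg and xylazine 10 mg/kg. Blood is drawn and PRP aggregation to 1 μM ADP is recorded as % of maximum amplitude per mouse. Plasma TMAO is also measured.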

[2] = test system: carotid artery thrombus formation; assay: FeCl3-induced carotid artery injury thrombosis model; type: in vivo, mice; details: DMB 1.3% v/v; 0.06% IMC or 0.006% FMC in diet
platelet aggregation [3] = assay: Direct incubation of inhibitor with mouse PRP, platelet aggregometry; type: cell-based, mice; details: 20 µM, with or without ADP
plasma TMAO = assay: Plasma TMAO levels; type: in vivo; details: mice on a choline-supplemented diet, data not shown

SMILES	effect on choline diet-enhanced ADP-dependent platelet aggregation in PRP (platelet aggregation [1])	effect on choline diet-induced rise in TMAO and in vivo rate of clot formation [2]	effect of direct incubation on platelet aggregometry responses, mouse PRP (platelet aggregation [3])	effect on plasma TMAO levels in vivo (plasma TMAO)
CC(C)(C)CCO [DMB, 3,3-dimethyl-1-butanol]	significantly reduced	attenuated	no effects	–
Oc1ccc(/C=C/c2cc(O)cc(O)c2)cc1 [Resveratrol]	–	–	–	showed no effect
